Test results from ChEMBL document CHEMBL1671669, “Novel antimalarial aminoquinolines: heme binding and effects on normal or Plasmodium falciparum-parasitized human erythrocytes” (Antimicrob Agents Chemother, 2009).
The source made the active and inactive calls. The calls are words filed in the database; no cut-off is given here.

Tests used:
[1] = Toxicity in human RBC assessed as hemolysis at 50 uM at 40 degC in presence of 10 uM ferriprotoporphyrin 9; assay type: cell-based, Erythrocyte; settings: human red blood cells (RBC), read-out: Activity
Outline: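 Hemolysis assay as for the 37°C format (5% Htc RBC, PBS-glucose, 2 h, 10 μM FP, supernatant A412 read-out), but run at 40°C.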

[2] = Toxicity in human RBC assessed as hemolysis pretreated at 50 uM for 30 mins followed by washing and incubated with 40 uM ferriprotoporphyrin 9 for 2hrs; assay type: cell-based; settings: erythrocyte
Outline: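 RBC exposed 30 min to 50 μM compound, washed, then held 2 h with 40 μM FP; hemolysis read from supernatant Hb at A412.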

[3] = Toxicity in human RBC assessed as potentiation of ferriprotoporphyrin 9-induced hemolysis at 50 uM after 2hrs in presence of 10 uM; assay type: cell-based; settings: erythrocyte
Outline: (§1)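 Human RBC at 5% Htc in PBS-glucose held 2 h at 37°C with a range of compound concentrations, alone or with 10 μM FP. Cells spun down; hemolysis read as A412 of released Hb in supernatant. Five experiments in triplicate.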

[4] = Toxicity in human RBC assessed as hemolysis at 50 uM; assay type: cell-based; settings: erythrocyte; outline: as §1
Plasmodium falciparum [5] = experiment: Antiplasmodial activity against chloroquine-susceptible Plasmodium falciparum D10; assay type: functional, organism-based
Homo sapiens [6] = species: Homo sapiens; experiment: Binding affinity to normal human RBC membrane in presence of 15% hematocrit by fluorimetric method
Outline: (§2)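 Human A+ RBC (citrate-phosphate-dextrose, ≤10 days), washed in cold PBS, held at 15% Htc in PBS-5 mM glucose. Incubation with compound (10 to 50 μM, 50 μM for parasitized comparisons) 30 min at 37°C. Normal RBC or D10/W2-parasitized RBC at 4,0% parasitemia. Cells pelleted, washed free of unbound drug, extracted into CHCl3-1 N HCl, quinoline read by fluorescence.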

Erythrocyte = experiment: Induction of denaturation of hemoglobin in human RBC in acidic condition assessed as denatured hemoglobin level per millimitre of packed RBC; assay type: functional
Outline: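 Fitch-Russell method: intact RBC from 50 μl packed cells brought to 10 ml in 150 mM sodium acetate pH 5.0, held 90 min at 39°C with or without compound at 100 μM. Pellets spun at 3,500 × g, washed thrice in acetate, dissolved in 10 mM Tris-HCl, 2.5% SDS, 0.2 N NaOH; denatured Hb taken as FP from A412 minus A700.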

Plasmodium falciparum [7] = experiment: Antiplasmodial activity against chloroquine-resistant Plasmodium falciparum W2; assay type: functional, organism-based
[8] = Drug uptake in human RBC at 50 uM in absence of 10 um ferriprotoporphyrin 9; assay type: ADME, cell-based; settings: erythrocyte
Outline: (§3)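 Washed human RBC given 50 μM compound for 30 min at 37°C, with or without 10 μM FP. Total uptake and membrane-bound fraction measured fluorimetrically after washing and CHCl3-1 N HCl extraction. One representative experiment in triplicate.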

[9] = Drug uptake in human RBC at 50 uM in presence of 10 um ferriprotoporphyrin 9; assay type: ADME, cell-based; settings: erythrocyte; outline: as §3
[10] = Inhibition of beta-hematin formation by BHIA assay; assay type: functional
[11] = Vacuolar accumulation ratio of the compound at pH 5.2; assay type: ADME
Outline: (§4)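 VAR taken as antilog of calculated log D7.4 minus calculated log D5.2. log D from log P and pKa values measured potentiometrically at 25°C in 0.15 M KCl (n-octanol/0.15 M KCl partitioning). LAR calculated by an earlier published procedure.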

Ferriprotoporphyrin IX = experiment: Binding affinity to ferriprotoporphyrin 9sassessed as quenching of Soret band in presence of 40% DMSO-10 mM sodium phosphate buffer at pH 6.0
Outline: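 Heme (FP, fresh stock in 0.02 N NaOH diluted in PBS) at 15 μM final in 10 mM sodium phosphate pH 6.0 with 40% DMSO, compound added at 1 to 200 μM; absorption spectra read after 2 min, Soret band quenching followed. Job's plot run in parallel (FP plus compound totalling 10 μM, A400 difference vs molar ratio). Three experiments in triplicate.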

Plasmodium falciparum [12] = experiment: Resistance index, ratio of IC50 for chloroquine-resistant Plasmodium falciparum W2 to IC50 for chloroquine-susceptible Plasmodium falciparum D10; assay type: functional
Homo sapiens [13] = species: Homo sapiens; experiment: Ratio of binding affinity to human RBC membrane parasitized with Plasmodium falciparum W2 to binding affinity to normal human RBC; outline: as §2
Homo sapiens [14] = species: Homo sapiens; experiment: Ratio of binding affinity to human RBC membrane parasitized with Plasmodium falciparum D10 to binding affinity to normal human RBC; outline: as §2
[15] = Distribution coefficient, log D of the compound at pH 7.4; assay type: physicochemical; settings: octanol/water
[16] = Octanol-water partition coefficient, log P of the compound; assay type: physicochemical
[17] = Lipid accumulation ratio of the compound; assay type: physicochemical; outline: as §4

Structure (SMILES)	hemolysis at 50 µM [1]	Activity [2]	Activity [3]	Activity [4]	IC90 (Plasmodium falciparum [5])	Activity (Homo sapiens [6])	Activity (Erythrocyte)	IC90 (Plasmodium falciparum [7])	Drug uptake [8]	Drug uptake [9]	IC50 [10]	inhibition [10]	Ratio [11]	Activity (Ferriprotoporphyrin IX)	Ratio IC50 (Plasmodium falciparum [12])	IC50 (Plasmodium falciparum [5])	Ratio (Homo sapiens [13])	Ratio (Homo sapiens [14])	IC50 (Plasmodium falciparum [7])	logD [15]	further results
CCN(CC)CCCC(C)Nc1ccnc2cc(Cl)ccc12 (stereo not drawn) [CHLOROQUINE]	84%	Non-toxic	Toxic	Non-toxic	44.6 nM	Dose-dependent effect	40 nmol/h	441 nM	10%												
Clc1ccc2c(N[C@H]3CCCN4CCCC[C@H]34)ccnc2c1	50%	Non-toxic	Toxic	Non-toxic	35.1 nM	Dose-dependent effect	Active	33.1 nM	18%	50%	1.12 equiv	Dose-dependent effect	14900	Active	0.88	24.2 nM	1.5	2	21.3 nM	2.69	logP [16]: 4.57; Ratio [17]: 490
Clc1ccc2c(NC[C@@H]3CCCN4CCCC[C@H]34)ccnc2c1	28%	Non-toxic	Toxic	Non-toxic	34.3 nM	Dose-dependent effect	Active	54.9 nM	18%	50%	1.52 equiv	Dose-dependent effect	22600	Active	1.59	26.4 nM	2	1.5	41.8 nM	2.26	logP [16]: 4.94; Ratio [17]: 182
